ChEMBL document CHEMBL1154352, “Toll-like receptor 7 selective synthetic oligoribonucleotide agonists: synthesis and structure-activity relationship studies” (J Med Chem, 2009)
The source made the active and inactive calls. No cut-off for these calls is given here.

Tests used:
[1] = target: T1, Toll-like receptor 8 (Homo sapiens) (UniProt Q9NR97); test: Activation of human TLR8 expressed in HEK293XL assessed as fold induction of NF-kappaB activity at 50 ug/ml after 18 hrs by reporter gene assay relative to control
T1 sequence (whole entry): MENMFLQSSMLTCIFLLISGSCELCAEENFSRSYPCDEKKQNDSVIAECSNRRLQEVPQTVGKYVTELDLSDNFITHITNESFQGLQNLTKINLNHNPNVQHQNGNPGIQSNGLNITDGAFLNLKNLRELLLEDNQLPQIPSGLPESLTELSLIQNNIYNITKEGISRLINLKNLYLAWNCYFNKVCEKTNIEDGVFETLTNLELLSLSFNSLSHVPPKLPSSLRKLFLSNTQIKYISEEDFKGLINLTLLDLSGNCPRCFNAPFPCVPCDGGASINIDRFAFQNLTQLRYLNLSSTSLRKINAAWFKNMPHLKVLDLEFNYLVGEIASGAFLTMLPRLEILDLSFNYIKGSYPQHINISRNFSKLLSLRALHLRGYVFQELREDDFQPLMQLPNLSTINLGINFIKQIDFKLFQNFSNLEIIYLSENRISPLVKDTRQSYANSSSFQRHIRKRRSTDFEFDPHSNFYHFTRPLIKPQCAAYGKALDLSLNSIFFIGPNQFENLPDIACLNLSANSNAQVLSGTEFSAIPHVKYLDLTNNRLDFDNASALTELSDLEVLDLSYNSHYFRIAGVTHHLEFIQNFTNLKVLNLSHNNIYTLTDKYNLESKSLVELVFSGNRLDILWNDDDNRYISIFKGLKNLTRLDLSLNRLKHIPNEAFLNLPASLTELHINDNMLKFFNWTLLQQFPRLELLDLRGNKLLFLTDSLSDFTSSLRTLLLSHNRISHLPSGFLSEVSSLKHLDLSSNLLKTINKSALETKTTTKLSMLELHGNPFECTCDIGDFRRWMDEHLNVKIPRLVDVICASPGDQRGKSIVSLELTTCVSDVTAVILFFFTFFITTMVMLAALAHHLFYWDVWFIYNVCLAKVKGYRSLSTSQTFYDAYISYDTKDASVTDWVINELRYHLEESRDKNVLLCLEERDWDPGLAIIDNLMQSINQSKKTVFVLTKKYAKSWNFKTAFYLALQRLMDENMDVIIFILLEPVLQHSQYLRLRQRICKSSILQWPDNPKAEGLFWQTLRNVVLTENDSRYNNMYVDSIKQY
Summary of the method: (§1)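 HEK293 cells stably expressing human TLR7 or TLR8, transiently transfected with SEAP reporter plasmid; medium replaced, SIMRA compounds added, 18 h incubation. Supernatant SEAP measured by QuantiBlue; expressed as fold increase in NF-κB activity over PBS control. Tabulated data at 50 μg/mL, representative of three independent experiments.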

Splenocyte = test: Immunomodulatory activity in C57BL/6 mouse splenocytes bearing TLR7 receptor assessed as IL12 release at 100 ug/ml after 24 hrs by ELISA; format: functional, cell-based
Summary of the method: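 C57BL/6 splenocytes in RPMI 1640 with 10% FBS, penicillin/streptomycin, 2 mM L-glutamine, plated at 5 × 10^6 cells/mL; compounds in PBS added, 37 °C for 24 h. Supernatant IL-12 and IL-6 by ELISA; representative of three independent experiments.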

[2] = target: T2, Toll-like receptor 7 (Homo sapiens) (UniProt Q9NYK1); test: Activation of human TLR7 expressed in HEK293XL assessed as fold induction of NF-kappaB activity at 50 ug/ml after 18 hrs by reporter gene assay relative to control; summary of the method: as §1
T2 sequence (whole entry): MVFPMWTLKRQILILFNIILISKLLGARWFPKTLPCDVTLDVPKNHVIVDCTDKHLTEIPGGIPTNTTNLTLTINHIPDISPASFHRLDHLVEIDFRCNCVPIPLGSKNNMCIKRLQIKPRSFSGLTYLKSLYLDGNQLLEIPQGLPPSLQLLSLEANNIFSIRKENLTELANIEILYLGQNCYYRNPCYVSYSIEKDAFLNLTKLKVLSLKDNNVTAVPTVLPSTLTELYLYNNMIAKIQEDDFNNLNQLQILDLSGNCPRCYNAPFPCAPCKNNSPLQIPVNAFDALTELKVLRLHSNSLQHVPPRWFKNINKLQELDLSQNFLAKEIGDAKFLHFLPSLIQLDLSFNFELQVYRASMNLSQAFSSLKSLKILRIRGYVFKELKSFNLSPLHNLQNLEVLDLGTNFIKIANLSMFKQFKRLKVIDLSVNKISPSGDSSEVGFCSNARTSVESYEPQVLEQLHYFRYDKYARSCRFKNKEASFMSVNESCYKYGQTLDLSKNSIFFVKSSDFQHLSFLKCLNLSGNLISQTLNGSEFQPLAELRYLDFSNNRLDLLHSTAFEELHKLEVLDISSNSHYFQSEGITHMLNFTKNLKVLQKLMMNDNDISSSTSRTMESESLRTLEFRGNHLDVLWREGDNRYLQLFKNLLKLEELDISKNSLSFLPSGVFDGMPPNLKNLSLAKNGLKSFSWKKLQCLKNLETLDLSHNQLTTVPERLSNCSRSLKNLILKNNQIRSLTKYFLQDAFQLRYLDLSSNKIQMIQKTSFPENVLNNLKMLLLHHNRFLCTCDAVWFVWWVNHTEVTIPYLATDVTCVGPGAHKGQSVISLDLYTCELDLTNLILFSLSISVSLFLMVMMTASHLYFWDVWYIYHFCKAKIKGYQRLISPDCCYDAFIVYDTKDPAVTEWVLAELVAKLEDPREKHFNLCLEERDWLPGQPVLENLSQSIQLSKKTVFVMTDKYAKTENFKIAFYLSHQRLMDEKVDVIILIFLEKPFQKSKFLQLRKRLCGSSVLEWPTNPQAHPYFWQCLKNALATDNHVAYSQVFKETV

PBMC [3] = test: Immunomodulatory activity in human PBMC assessed as induction of IFN-alpha at 100 ug/ml after 24 hrs
[4] = target: Toll-like receptor 3 (Homo sapiens) (UniProt O15455); test: Activation of human TLR3 expressed in HEK293 assessed as induction of NF-kappaB activity reporter gene assay; format: cell-based
PBMC [5] = test: Immunomodulatory activity in human PBMC assessed as induction of TNFalpha at 100 ug/ml after 24 hrs; format: functional, cell-based
Summary of the method: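 Human PBMCs plated at 5 × 10^6 cells/mL; compounds dissolved in PBS added at various concentrations, 37 °C for 24 h. Supernatant cytokines/chemokines quantified with human Luminex multiplex kit.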

Toll-like receptor 3 (Homo sapiens), sequence (O15455 whole entry): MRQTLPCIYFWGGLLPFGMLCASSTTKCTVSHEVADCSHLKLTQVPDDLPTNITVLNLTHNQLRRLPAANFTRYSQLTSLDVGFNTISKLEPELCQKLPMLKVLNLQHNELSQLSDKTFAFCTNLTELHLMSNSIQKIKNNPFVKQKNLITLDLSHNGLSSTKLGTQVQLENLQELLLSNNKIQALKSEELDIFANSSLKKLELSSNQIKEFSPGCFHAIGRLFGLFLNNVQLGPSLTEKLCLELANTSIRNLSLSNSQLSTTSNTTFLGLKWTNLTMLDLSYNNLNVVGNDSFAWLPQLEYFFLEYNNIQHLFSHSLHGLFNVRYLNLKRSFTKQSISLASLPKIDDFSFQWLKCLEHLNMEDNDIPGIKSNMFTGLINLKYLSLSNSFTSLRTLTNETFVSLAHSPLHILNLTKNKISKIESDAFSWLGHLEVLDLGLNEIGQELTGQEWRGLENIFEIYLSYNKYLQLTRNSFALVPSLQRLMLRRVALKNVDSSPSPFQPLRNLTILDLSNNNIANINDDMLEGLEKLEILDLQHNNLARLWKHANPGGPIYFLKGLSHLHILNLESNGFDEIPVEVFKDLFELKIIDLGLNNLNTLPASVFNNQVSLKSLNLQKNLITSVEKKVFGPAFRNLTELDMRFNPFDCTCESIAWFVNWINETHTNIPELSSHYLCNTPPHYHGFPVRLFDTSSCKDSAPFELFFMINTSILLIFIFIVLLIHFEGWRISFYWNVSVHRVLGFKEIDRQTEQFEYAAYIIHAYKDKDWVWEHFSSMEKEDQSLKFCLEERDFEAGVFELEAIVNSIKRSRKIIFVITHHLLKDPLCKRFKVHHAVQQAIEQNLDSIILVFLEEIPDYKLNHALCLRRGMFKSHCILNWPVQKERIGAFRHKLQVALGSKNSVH

## Nc1ccn([C@@H]2O[C@H](COP(=O)(S)O[C@H]3[C@@H](O)[C@H](n4cnc5c(N)ncnc54)O[C@@H]3COP(=O)(S)O[C@H]3[C@@H](O)[C@H](n4ccc5c(=O)[nH]c(N)nc54)O[C@@H]3COP(=O)(S)O[C@H]3[C@@H](O)[C@H](n4ccc(=O)[nH]c4=O)O[C@@H]3COP(=O)(S)O[C@H]3[C@@H](O)[C@H](n4ccc5c(=O)[nH]c(N)nc54)O[C@@H]3COP(=O)(S)O[C@H]3[C@@H](O)[C@H](n4cnc5c(N)ncnc54)O[C@@H]3COP(=O)(S)O[C@H]3[C@@H](O)[C@H](n4cnc5c(N)ncnc54)O[C@@H]3CO)[C@@H](OP(=O)(S)OC[C@H]3O[C@@H](n4ccc5c(=O)[nH]c(N)nc54)[C@H](O)[C@@H]3OP(=O)(S)OC[C@H]3O[C@@H](n4cnc5c(N)ncnc54)[C@H](O)[C@@H]3OP(=O)(S)OC[C@H]3O[C@@H](n4ccc(=O)[nH]c4=O)[C@H](O)[C@@H]3OP(=O)(S)OC[C@H]3O[C@@H](n4ccc(=O)[nH]c4=O)[C@H](O)[C@@H]3OP(=O)(S)OCC(O)COP(=O)(S)O[C@H]3[C@@H](O)[C@H](n4ccc(=O)[nH]c4=O)O[C@@H]3COP(=O)(S)O[C@H]3[C@@H](O)[C@H](n4ccc(=O)[nH]c4=O)O[C@@H]3COP(=O)(S)O[C@H]3[C@@H](O)[C@H](n4cnc5c(N)ncnc54)O[C@@H]3COP(=O)(S)O[C@H]3[C@@H](O)[C@H](n4ccc5c(=O)[nH]c(N)nc54)O[C@@H]3COP(=O)(S)O[C@H]3[C@@H](O)[C@H](n4ccc(N)nc4=O)O[C@@H]3COP(=O)(S)O[C@H]3[C@@H](O)[C@H](n4cnc5c(N)ncnc54)O[C@@H]3COP(=O)(S)O[C@H]3[C@@H](O)[C@H](n4ccc5c(=O)[nH]c(N)nc54)O[C@@H]3COP(=O)(S)O[C@H]3[C@@H](O)[C@H](n4ccc(=O)[nH]c4=O)O[C@@H]3COP(=O)(S)O[C@H]3[C@@H](O)[C@H](n4ccc5c(=O)[nH]c(N)nc54)O[C@@H]3COP(=O)(S)O[C@H]3[C@@H](O)[C@H](n4cnc5c(N)ncnc54)O[C@@H]3COP(=O)(S)O[C@H]3[C@@H](O)[C@H](n4cnc5c(N)ncnc54)O[C@@H]3CO)[C@H]2O)c(=O)n1 (stereo partly specified)
[1]
  fold change (FC): 0.8
Splenocyte
  Activity: Active
[2]
  fold change (FC): 17.5
PBMC [3]
  IFN-alpha: 254 pg/mL
[4]
  Activity: inactive
PBMC [5]
  Activity: 15.7 pg/mL
